Tests used:
Cyperus iria [1] = experiment: Post-emergence herbicidal activity against Cyperus iria assessed as growth inhibition at 75 g ai/ha measured 15 days post compound treatment under green house conditions; type: functional; conditions: 360 h, read-out: GI
In short: (§1)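 Compounds formulated as 100 g/L emulsifiable concentrate (DMF solvent, Tween-80 emulsifier), diluted with water, sprayed post-emergence on pot-grown weeds in clay soil (pH 6.5, 1.6% organic matter). Seeds sown 1-3 cm deep, grown at 15-30 °C. Dicots were treated at the 2-leaf stage and monocots at the 1-leaf stage. Untreated and DMF-treated controls were included. Injury was rated visually 15 days after treatment.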

Digitaria sanguinalis = experiment: Post-emergence herbicidal activity against Digitaria sanguinalis (hairy crabgrass) assessed as growth inhibition at 150 g ai/ha measured 15 days post compound treatment under green house conditions; type: functional; conditions: 360 h, read-out: GI; in short: as §1
Rumex acetosa [2] = experiment: Post-emergence herbicidal activity against Rumex acetosa assessed as growth inhibition at 150 g ai/ha measured 15 days post compound treatment under green house conditions; type: functional; conditions: 360 h, read-out: GI; in short: as §1
Rumex acetosa [3] = experiment: Post-emergence herbicidal activity against Rumex acetosa assessed as growth inhibition at 75 g ai/ha measured 15 days post compound treatment under green house conditions; type: functional; conditions: 360 h, read-out: GI; in short: as §1
Eclipta prostrata [4] = experiment: Post-emergence herbicidal activity against Eclipta prostrata assessed as growth inhibition at 75 g ai/ha measured 15 days post compound treatment under green house conditions; type: functional; conditions: 360 h, read-out: GI; in short: as §1
Amaranthus retroflexus [5] = experiment: Post-emergence herbicidal activity against Amaranthus retroflexus assessed as growth inhibition at 150 g ai/ha measured 15 days post compound treatment under green house conditions; type: functional; conditions: 360 h, read-out: GI; in short: as §1
Eclipta prostrata [6] = experiment: Post-emergence herbicidal activity against Eclipta prostrata assessed as growth inhibition at 150 g ai/ha measured 15 days post compound treatment under green house conditions; type: functional; conditions: 360 h, read-out: GI; in short: as §1
Cyperus iria [7] = experiment: Post-emergence herbicidal activity against Cyperus iria assessed as growth inhibition at 150 g ai/ha measured 15 days post compound treatment under green house conditions; type: functional; conditions: 360 h, read-out: GI; in short: as §1
Polygonum humifusum [8] = experiment: Post-emergence herbicidal activity against Polygonum humifusum assessed as growth inhibition at 75 g ai/ha measured 15 days post compound treatment under green house conditions; type: functional; conditions: 360 h, read-out: GI; in short: as §1
Amaranthus retroflexus [9] = experiment: Post-emergence herbicidal activity against Amaranthus retroflexus assessed as growth inhibition at 37.5 g ai/ha measured 15 days post compound treatment under green house conditions; type: functional; conditions: 360 h, read-out: GI; in short: as §1
Amaranthus retroflexus [10] = experiment: Post-emergence herbicidal activity against Amaranthus retroflexus assessed as growth inhibition at 75 g ai/ha measured 15 days post compound treatment under green house conditions; type: functional; conditions: 360 h, read-out: GI; in short: as §1
Polygonum humifusum [11] = experiment: Post-emergence herbicidal activity against Polygonum humifusum assessed as growth inhibition at 37.5 g ai/ha measured 15 days post compound treatment under green house conditions; type: functional; conditions: 360 h, read-out: GI; in short: as §1
Galium aparine [12] = experiment: Post-emergence herbicidal activity against Galium aparine assessed as growth inhibition at 37.5 g ai/ha measured 15 days post compound treatment under green house conditions; type: functional; conditions: 360 h, read-out: GI; in short: as §1
Chenopodium album [13] = experiment: Post-emergence herbicidal activity against Chenopodium album assessed as growth inhibition at 37.5 g ai/ha measured 15 days post compound treatment under green house conditions; type: functional; conditions: 360 h, read-out: GI; in short: as §1
Echinochloa crus-galli = experiment: Post-emergence herbicidal activity against Echinochloa crus-galli (barnyard grass) assessed as growth inhibition at 150 g ai/ha measured 15 days post compound treatment under green house conditions; type: functional; conditions: 360 h, read-out: GI; in short: as §1
Galium aparine [14] = experiment: Post-emergence herbicidal activity against Galium aparine assessed as growth inhibition at 75 g ai/ha measured 15 days post compound treatment under green house conditions; type: functional; conditions: 360 h, read-out: GI; in short: as §1
Cerastium arvense [15] = experiment: Post-emergence herbicidal activity against Cerastium arvense assessed as growth inhibition at 37.5 g ai/ha measured 15 days post compound treatment under green house conditions; type: functional; conditions: 360 h, read-out: GI; in short: as §1
Rumex acetosa [16] = experiment: Post-emergence herbicidal activity against Rumex acetosa assessed as growth inhibition at 37.5 g ai/ha measured 15 days post compound treatment under green house conditions; type: functional; conditions: 360 h, read-out: GI; in short: as §1
Poa annua = experiment: Post-emergence herbicidal activity against Poa annua assessed as growth inhibition at 150 g ai/ha measured 15 days post compound treatment under green house conditions; type: functional; conditions: 360 h, read-out: GI; in short: as §1
Polygonum humifusum [17] = experiment: Post-emergence herbicidal activity against Polygonum humifusum assessed as growth inhibition at 150 g ai/ha measured 15 days post compound treatment under green house conditions; type: functional; conditions: 360 h, read-out: GI; in short: as §1
Chenopodium album [18] = experiment: Post-emergence herbicidal activity against Chenopodium album assessed as growth inhibition at 150 g ai/ha measured 15 days post compound treatment under green house conditions; type: functional; conditions: 360 h, read-out: GI; in short: as §1
Cerastium arvense [19] = experiment: Post-emergence herbicidal activity against Cerastium arvense assessed as growth inhibition at 150 g ai/ha measured 15 days post compound treatment under green house conditions; type: functional; conditions: 360 h, read-out: GI; in short: as §1
[20] = target: T1, Acetolactate synthase, chloroplastic (Arabidopsis thaliana, UniProt P17597)
T1 sequence (P17597 whole entry): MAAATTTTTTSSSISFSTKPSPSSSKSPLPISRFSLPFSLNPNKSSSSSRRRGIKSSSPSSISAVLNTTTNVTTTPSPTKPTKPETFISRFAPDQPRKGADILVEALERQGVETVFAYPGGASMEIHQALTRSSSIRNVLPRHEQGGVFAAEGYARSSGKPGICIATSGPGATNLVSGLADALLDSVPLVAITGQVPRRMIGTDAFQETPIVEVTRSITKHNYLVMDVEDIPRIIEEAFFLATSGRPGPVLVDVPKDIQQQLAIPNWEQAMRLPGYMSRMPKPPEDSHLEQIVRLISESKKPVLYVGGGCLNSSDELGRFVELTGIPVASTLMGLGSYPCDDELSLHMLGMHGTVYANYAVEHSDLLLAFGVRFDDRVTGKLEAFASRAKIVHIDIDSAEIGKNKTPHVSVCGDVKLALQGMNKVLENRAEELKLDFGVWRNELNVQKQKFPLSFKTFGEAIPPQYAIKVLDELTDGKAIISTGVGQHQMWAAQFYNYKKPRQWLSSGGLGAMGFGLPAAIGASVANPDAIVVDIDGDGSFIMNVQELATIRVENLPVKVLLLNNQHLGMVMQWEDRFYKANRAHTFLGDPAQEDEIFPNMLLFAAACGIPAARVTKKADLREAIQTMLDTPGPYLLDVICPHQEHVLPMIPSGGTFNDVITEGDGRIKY

Eclipta prostrata [21] = experiment: Post-emergence herbicidal activity against Eclipta prostrata assessed as growth inhibition at 37.5 g ai/ha measured 15 days post compound treatment under green house conditions; type: functional; conditions: 360 h, read-out: GI; in short: as §1
Cerastium arvense [22] = experiment: Post-emergence herbicidal activity against Cerastium arvense assessed as growth inhibition at 75 g ai/ha measured 15 days post compound treatment under green house conditions; type: functional; conditions: 360 h, read-out: GI; in short: as §1
Brassica juncea = experiment: Post-emergence herbicidal activity against Brassica juncea assessed as growth inhibition at 150 g ai/ha measured 15 days post compound treatment under green house conditions; type: functional; conditions: 360 h, read-out: GI; in short: as §1
Cyperus iria [23] = experiment: Post-emergence herbicidal activity against Cyperus iria assessed as growth inhibition at 37.5 g ai/ha measured 15 days post compound treatment under green house conditions; type: functional; conditions: 360 h, read-out: GI; in short: as §1
Chenopodium album [24] = experiment: Post-emergence herbicidal activity against Chenopodium album assessed as growth inhibition at 75 g ai/ha measured 15 days post compound treatment under green house conditions; type: functional; conditions: 360 h, read-out: GI; in short: as §1
Galium aparine [25] = experiment: Post-emergence herbicidal activity against Galium aparine assessed as growth inhibition at 150 g ai/ha measured 15 days post compound treatment under green house conditions; type: functional; conditions: 360 h, read-out: GI; in short: as §1

Cc1ccn2nc(S(=O)(=O)Nc3c(F)cccc3F)nc2n1
0.36 µM: Ki [20]
50%: inhibition of growth at 75 g/ha (Cyperus iria [1]) | inhibition of growth at 75 g/ha (Rumex acetosa [3]) | inhibition of growth at 150 g/ha (Cyperus iria [7]) | inhibition of growth at 37.5 g/ha (Galium aparine [12]) | inhibition of growth at 37.5 g/ha (Chenopodium album [13]) | inhibition of growth at 150 g/ha (Echinochloa crus-galli) | inhibition of growth at 75 g/ha (Galium aparine [14]) | inhibition of growth at 37.5 g/ha (Rumex acetosa [16]) | inhibition of growth at 150 g/ha (Poa annua) | inhibition of growth at 37.5 g/ha (Cyperus iria [23])
≥ 80%: inhibition of growth at 150 g/ha (Digitaria sanguinalis) | inhibition of growth at 150 g/ha (Rumex acetosa [2]) | inhibition of growth at 37.5 g/ha (Polygonum humifusum [11]) | inhibition of growth at 150 g/ha (Galium aparine [25])
≥ 90%: inhibition of growth at 75 g/ha (Eclipta prostrata [4]) | inhibition of growth at 150 g/ha (Amaranthus retroflexus [5]) | inhibition of growth at 150 g/ha (Eclipta prostrata [6]) | inhibition of growth at 75 g/ha (Polygonum humifusum [8]) | inhibition of growth at 37.5 g/ha (Amaranthus retroflexus [9]) | inhibition of growth at 75 g/ha (Amaranthus retroflexus [10]) | inhibition of growth at 37.5 g/ha (Cerastium arvense [15]) | inhibition of growth at 150 g/ha (Polygonum humifusum [17]) | inhibition of growth at 150 g/ha (Chenopodium album [18]) | inhibition of growth at 150 g/ha (Cerastium arvense [19]) | inhibition of growth at 37.5 g/ha (Eclipta prostrata [21]) | inhibition of growth at 75 g/ha (Cerastium arvense [22]) | inhibition of growth at 150 g/ha (Brassica juncea) | inhibition of growth at 75 g/ha (Chenopodium album [24])

COc1ccn2nc(S(=O)(=O)Nc3cccc(Cl)c3Cl)nc2n1
≥ 50%: inhibition of growth at 150 g/ha (Amaranthus retroflexus [5]) | inhibition of growth at 150 g/ha (Eclipta prostrata [6])
50%: inhibition of growth at 75 g/ha (Cyperus iria [1]) | inhibition of growth at 150 g/ha (Rumex acetosa [2]) | inhibition of growth at 75 g/ha (Rumex acetosa [3]) | inhibition of growth at 75 g/ha (Eclipta prostrata [4]) | inhibition of growth at 150 g/ha (Cyperus iria [7]) | inhibition of growth at 75 g/ha (Polygonum humifusum [8]) | inhibition of growth at 37.5 g/ha (Amaranthus retroflexus [9]) | inhibition of growth at 75 g/ha (Amaranthus retroflexus [10]) | inhibition of growth at 37.5 g/ha (Polygonum humifusum [11]) | inhibition of growth at 37.5 g/ha (Galium aparine [12]) | inhibition of growth at 75 g/ha (Galium aparine [14]) | inhibition of growth at 37.5 g/ha (Rumex acetosa [16]) | inhibition of growth at 150 g/ha (Polygonum humifusum [17]) | inhibition of growth at 37.5 g/ha (Eclipta prostrata [21]) | inhibition of growth at 37.5 g/ha (Cyperus iria [23]) | inhibition of growth at 150 g/ha (Galium aparine [25])
14.8 µM: Ki [20]
≥ 80%: inhibition of growth at 150 g/ha (Brassica juncea)
< 50%: inhibition of growth at 150 g/ha (Digitaria sanguinalis) | inhibition of growth at 37.5 g/ha (Chenopodium album [13]) | inhibition of growth at 150 g/ha (Echinochloa crus-galli) | inhibition of growth at 37.5 g/ha (Cerastium arvense [15]) | inhibition of growth at 150 g/ha (Poa annua) | inhibition of growth at 150 g/ha (Chenopodium album [18]) | inhibition of growth at 150 g/ha (Cerastium arvense [19]) | inhibition of growth at 75 g/ha (Cerastium arvense [22]) | inhibition of growth at 75 g/ha (Chenopodium album [24])
